Reference: ChEMBL document CHEMBL3758131, “Towards new 5-HT7 antagonists among arylsulfonamide derivatives of (aryloxy)ethyl-alkyl amines: Multiobjective based design, synthesis, and antidepressant and anxiolytic properties” (Eur J Med Chem, 2016)

Legend:
Mus musculus [1] = assay: Anxiolytic activity in ip dosed albino Swiss mouse assessed as increase in number of shocks accepted measured over 1 min, 15 secs by four plates test; format: functional; conditions: read-out: MED
Outline: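 Male Albino Swiss mice, ip injection 60 min before test. Four-plate cage; after 15 s of habituation, each plate-to-plate crossing during a 1-min session is punished with a 0.8 mA, 0.5 s foot shock, followed by a 3-s shock-free interval. Number of shocks accepted is counted.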

[2] = target: 5-hydroxytryptamine receptor 7 (Homo sapiens, UniProt P34969); assay: Antagonist activity at human 5-HT7B receptor expressed in CHO cells assessed as inhibition of 5-CT induced cAMP production at 10^-7 M after 30 mins by TR-FRET assay; format: functional, cell-based
Sequence of 5-hydroxytryptamine receptor 7 (P34969 whole entry): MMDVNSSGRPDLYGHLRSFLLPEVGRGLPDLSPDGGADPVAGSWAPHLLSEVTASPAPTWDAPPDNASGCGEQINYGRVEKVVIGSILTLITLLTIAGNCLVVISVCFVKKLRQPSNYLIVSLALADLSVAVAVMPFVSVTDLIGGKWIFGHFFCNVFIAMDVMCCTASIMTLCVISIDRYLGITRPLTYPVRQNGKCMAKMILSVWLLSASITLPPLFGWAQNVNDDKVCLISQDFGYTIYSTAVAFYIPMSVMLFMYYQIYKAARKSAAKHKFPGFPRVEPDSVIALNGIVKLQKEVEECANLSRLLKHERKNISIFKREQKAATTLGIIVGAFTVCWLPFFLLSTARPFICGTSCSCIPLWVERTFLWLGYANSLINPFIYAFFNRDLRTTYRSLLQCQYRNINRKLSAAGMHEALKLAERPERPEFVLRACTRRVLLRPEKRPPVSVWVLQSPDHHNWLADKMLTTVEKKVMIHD

Mus musculus [3] = assay: Toxicity in ip dosed C57BL/6J mouse assessed as effect on spontaneous locomotory activity at MED measured over 6 mins; format: organism-based; conditions: in vivo, 0.1 h
Outline: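 Mice habituated 30 min in individual cages, then ambulation counted over a period matching each behavioural test: 6 min for the tail suspension test and 1 min 15 s for the four-plate test. Compounds given ip at the active doses.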

Mus musculus [4] = assay: Antidepressant activity in C57BL/6J mouse assessed as average force at 0.625 mg/kg, ip measured over 6 mins by tail suspension test (reference value: 0.281 +/- 0.018 to 0.359 +/- 0.027 N); format: functional
Mus musculus [5] = assay: Toxicity in ip dosed C57BL/6J mouse assessed as effect on spontaneous locomotory activity at MED measured over 1 min 15 secs; format: organism-based; conditions: in vivo
Mus musculus [6] = assay: Toxicity in ip dosed albino Swiss mouse assessed as effect on spontaneous locomotory activity at MED measured over 2 to 6 mins; format: organism-based; conditions: in vivo
Outline: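 Male Albino Swiss mice (22–28 g) received drug i.p. 60 min before testing, in 1% aqueous Tween 80 or distilled water. Each mouse was habituated alone in a plastic cage for 30 min, then ambulation was counted from 2 to 6 min. Groups of 6–10 animals, each used once.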

Mus musculus [7] = assay: Antidepressant activity in C57BL/6J mouse assessed as average force at […], ip measured over 6 mins by tail suspension test (reference value: 0.281 +/- 0.018 to 0.359 +/- 0.027 N); format: functional
Mus musculus [8] = assay: Antidepressant activity in C57BL/6J mouse assessed as number of events at […] mg/kg, ip measured over 6 mins by tail suspension test (reference value: 1325.1 +/- 77.8 to 1773.4 +/- 109.9); format: functional

O=S(=O)(NC1CCN(CCOc2ccccc2C2CCCC2)CC1)c1cccc(F)c1
minimal effective dose (Mus musculus [1]): 1.25 mg/kg | inhibition [2]: 61% | Activity (Mus musculus [3]): Non-toxic | Activity (Mus musculus [4]): 0.18 N | Activity (Mus musculus [5]): Non-toxic | Activity (Mus musculus [6]): Non-toxic | Activity (Mus musculus [7]): 0.641 N | Activity (Mus musculus [8]): 1595.4
